A short description of data set [1]: Cytotoxicity against human HGF cells after 48 hrs. Format: cell-based.
The target in data set [2] is T1, ATP-dependent translocase ABCB1 (Homo sapiens, UniProt P08183). Nature of the data set: Reversal of P-glycoprotein-mediated multidrug resistance in human MDR1 gene transfected mouse L5178Y cells assessed as fluorescence activity ratio at 200 uM by rhodamine 123 accumulation assay. Format: cell-based. A digest of the protocol:
(§1)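 Murine L-5178Y lymphoma cells transfected with human MDR1 gene (P-gp-overexpressing), alongside parental cells, treated or untreated with compound; rhodamine 123 accumulation measured by fluorescence; FAR = ratio of fluorescence intensity in treated versus untreated cells, values above 1 taken as MDR reversal.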

A short description of data set [3]: Growth inhibition of human Molt4/C8 cells after 3 days. Format: functional, cell-based. The following applies: MOLT-4, 72 h. In a few lines: (§2)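 Human CEM and Molt 4/C8 T-lymphocytes were grown for three days with or without serial dilutions of the compound. IC50 is the concentration that inhibits cell growth by 50%.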
Data set [4] concerns HSC-3. Nature of the data set: Cytotoxicity against human HSC3 cells after 48 hrs. It counts as functional. The following applies: HSC-3, 48 h.
Data set [5] deals with HSC-4. The data set can be described thus: Cytotoxicity against human HSC4 cells after 48 hrs. Format: functional. The following applies: HSC-4, 48 h.
Data set [6] has as its system CCRF-CEM. The data set can be described thus: Growth inhibition of human CEM cells after 3 days. It counts as functional, cell-based. The conditions noted are these: 72 h. In a few lines: as §2
The nature of data set [7]: Cytotoxicity against human HPLF cells after 48 hrs. Format: cell-based.
Data set [8] concerns HSC-2. The data set can be described thus: Cytotoxicity against human HSC2 cells after 48 hrs. It counts as functional. The following applies: HSC-2, 48 h.
In data set [9] the target is T1, ATP-dependent translocase ABCB1. The data set can be described thus: Reversal of P-glycoprotein-mediated multidrug resistance in human MDR1 gene transfected mouse L5178Y cells assessed as fluorescence activity ratio at 20 uM by rhodamine 123 accumulation assay. Format: cell-based. A digest of the protocol:
as §1

In data set [10] the test system is HL-60. The data set can be described thus: Cytotoxicity against human HL60 cells after 48 hrs. It counts as functional. The conditions noted are these: HL-60, 48 h.
Data set [11] can be described thus: Cytotoxicity against human HPC cells after 48 hrs. It counts as cell-based.

Each structure is given as a SMILES string.

T1 sequence (P08183 whole entry): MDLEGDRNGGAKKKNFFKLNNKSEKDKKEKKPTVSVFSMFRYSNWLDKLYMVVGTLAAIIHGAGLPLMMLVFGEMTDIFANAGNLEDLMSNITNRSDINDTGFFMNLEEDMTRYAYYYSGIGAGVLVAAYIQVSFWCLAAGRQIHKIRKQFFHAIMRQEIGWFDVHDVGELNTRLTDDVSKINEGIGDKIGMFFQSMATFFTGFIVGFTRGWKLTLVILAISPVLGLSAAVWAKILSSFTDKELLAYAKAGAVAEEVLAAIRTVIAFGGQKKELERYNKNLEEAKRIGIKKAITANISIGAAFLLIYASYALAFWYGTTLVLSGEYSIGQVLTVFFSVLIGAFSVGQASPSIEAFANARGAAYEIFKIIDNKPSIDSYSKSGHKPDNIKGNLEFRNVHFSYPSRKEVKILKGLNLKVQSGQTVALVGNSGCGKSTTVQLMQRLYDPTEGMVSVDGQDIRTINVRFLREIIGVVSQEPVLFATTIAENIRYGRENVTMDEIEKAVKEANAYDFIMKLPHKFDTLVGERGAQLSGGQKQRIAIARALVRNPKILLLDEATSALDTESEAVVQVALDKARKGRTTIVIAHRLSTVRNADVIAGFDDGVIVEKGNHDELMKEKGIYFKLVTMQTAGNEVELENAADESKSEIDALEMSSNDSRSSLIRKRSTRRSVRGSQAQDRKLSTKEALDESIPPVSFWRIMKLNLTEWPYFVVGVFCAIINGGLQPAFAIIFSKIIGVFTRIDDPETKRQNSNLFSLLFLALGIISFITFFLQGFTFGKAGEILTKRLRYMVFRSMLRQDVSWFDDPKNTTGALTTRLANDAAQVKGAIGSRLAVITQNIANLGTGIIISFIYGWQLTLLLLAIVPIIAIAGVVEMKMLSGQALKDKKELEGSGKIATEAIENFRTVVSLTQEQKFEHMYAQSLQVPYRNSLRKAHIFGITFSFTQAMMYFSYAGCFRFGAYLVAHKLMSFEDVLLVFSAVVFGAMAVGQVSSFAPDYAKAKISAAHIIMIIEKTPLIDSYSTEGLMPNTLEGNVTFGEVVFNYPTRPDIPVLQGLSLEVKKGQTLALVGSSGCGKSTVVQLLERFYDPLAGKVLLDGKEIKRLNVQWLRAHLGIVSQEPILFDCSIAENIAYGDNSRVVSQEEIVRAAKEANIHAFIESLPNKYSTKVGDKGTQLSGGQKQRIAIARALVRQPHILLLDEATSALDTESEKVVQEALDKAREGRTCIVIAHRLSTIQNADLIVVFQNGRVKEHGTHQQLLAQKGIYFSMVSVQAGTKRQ

With `Cc1c(C(=O)/C=C/c2ccccc2)[n+]([O-])c2ccccc2[n+]1[O-]`, the half-maximal cytotoxic concentration (CC50) (usually the concentration giving 50% cytotoxicity) at 48 h in data set [1] is 32 µM; in [7], 35 µM; in data set [11], 36 µM. Moreover, the Ratio in [2] is listed as 36.8; in data set [9], 10.9. Besides, the IC50 (as a rule, the midpoint of a concentration-inhibition curve) in data set [3] was 6.76 µM; in data set [6] it was 5.92 µM. Further, the CC50 in data set [4] came out at 9.7 µM; in data set [5] it was 9.6 µM; in [8] it was 8.4 µM; in data set [10], 4.1 µM.

With `Cc1c(C(=O)/C=C/c2ccc3c(c2)OCO3)[n+]([O-])c2ccccc2[n+]1[O-]`, the CC50 at 48 h in [1] came to 75 µM; in data set [7] it was 72 µM; in [11], 79 µM. In addition, the Ratio was 3.67 in data set [2] and 1.58 in [9]. In addition, the IC50 in data set [3] came to 24.2 µM; in data set [6], 28.1 µM. Also, the CC50 in data set [4] came to 25 µM; in data set [5] it was 28 µM; in data set [8], 23 µM; in data set [10], 13 µM.

For the compound `Cc1c(C(=O)/C=C/c2cccc([N+](=O)[O-])c2)[n+]([O-])c2ccccc2[n+]1[O-]`, the CC50 at 48 h in data set [1] was 47 µM; in [7], 18 µM; in data set [11], 46 µM. In addition, the Ratio in data set [2] stood at 3.75; in [9] it was 1.89. For the same compound, the IC50 in [3] was found to be 16.3 µM; in data set [6], 15.8 µM. Also, the 50% cytotoxic concentration (CC50) in [4] turned out to be 122 µM; in [5], 54 µM; in [8] it was 34 µM; in [10] it was 62 µM.

Turning to `CC(=O)c1c(C)[n+]([O-])c2ccccc2[n+]1[O-]` [MEQUINDOX], the figures for the CC50 at 48 h in data set [1], in data set [7] and in data set [11] were above 400 µM, above 400 µM and 352 µM, respectively. For the same compound, the Ratio in data set [2] is on record as 1.04; in data set [9] it was 1.06. Besides, the values for the IC50 in data set [3] and in [6] were 44.6 µM and 87.4 µM, respectively. The CC50 in data set [4] turned out to be 146 µM; in [5], 134 µM; in data set [8], 196 µM; in data set [10] it was 26 µM.

`COc1cc(/C=C/C(=O)c2c(C)[n+]([O-])c3ccccc3[n+]2[O-])cc(OC)c1OC`: the CC50 at 48 h in data set [1] stood at 35 µM; in [7], 33 µM; in [11], 31 µM. For the same compound, the Ratio in [2] was found to be 41.9; in [9] it was 8.15. Moreover, the IC50 in data set [3] was 5.51 µM; in data set [6], 5.22 µM. For the same compound, the CC50 in data set [4] is 6.6 µM; in data set [5], 6.5 µM; in data set [8] it was 7.8 µM; in [10], 1.9 µM.

Consider `Cc1c(C(=O)/C=C/c2ccc(Br)cc2)[n+]([O-])c2ccccc2[n+]1[O-]`, for which the cytotoxic concentration (CC50) at 48 h was 53 µM in [1], 26 µM in [7] and 43 µM in [11]. The Ratio in data set [2] amounted to 2.81; in data set [9], 2.03. Further, the IC50 in data set [3] was determined as 17.1 µM; in [6], 11.6 µM. The CC50 in [4] is 56 µM; in data set [5], 36 µM; in data set [8], 19 µM; in [10], 23 µM.
